The values that follow come from ChEMBL document CHEMBL1781963, “Discovery of novel hepatoselective HMG-CoA reductase inhibitors for treating hypercholesterolemia: a bench-to-bedside case study on tissue selective drug distribution” (Bioorg Med Chem Lett, 2011).

One may read the logD as the decadic logarithm of the distribution of all forms, ionised or not, between an organic phase and buffer at a given pH. A low value points to a more hydrophilic compound. The inhibition in vivo is the change of the read-out against control, counted positive when it falls.

One series addresses T1, OATP1A4 (Rattus norvegicus, UniProt O35913).
T1 sequence (O35913 whole entry): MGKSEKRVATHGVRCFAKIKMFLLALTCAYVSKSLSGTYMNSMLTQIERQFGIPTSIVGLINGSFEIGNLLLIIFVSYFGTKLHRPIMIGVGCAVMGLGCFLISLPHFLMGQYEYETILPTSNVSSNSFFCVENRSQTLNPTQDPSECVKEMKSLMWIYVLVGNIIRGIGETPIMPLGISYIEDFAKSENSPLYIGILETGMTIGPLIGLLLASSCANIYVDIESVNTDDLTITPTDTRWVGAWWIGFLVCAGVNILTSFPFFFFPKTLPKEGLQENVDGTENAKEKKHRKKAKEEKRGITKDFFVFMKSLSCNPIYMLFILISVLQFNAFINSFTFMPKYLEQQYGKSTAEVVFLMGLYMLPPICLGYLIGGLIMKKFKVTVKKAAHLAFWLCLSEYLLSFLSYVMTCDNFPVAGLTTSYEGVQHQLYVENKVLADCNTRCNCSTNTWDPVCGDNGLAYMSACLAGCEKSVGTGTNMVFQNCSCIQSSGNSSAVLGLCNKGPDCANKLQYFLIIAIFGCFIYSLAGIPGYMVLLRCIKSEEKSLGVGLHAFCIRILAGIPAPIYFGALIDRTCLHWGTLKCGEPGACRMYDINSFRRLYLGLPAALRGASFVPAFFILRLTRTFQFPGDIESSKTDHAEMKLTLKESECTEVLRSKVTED
In words: Drug uptake by rat hepatic OATP1A4 transporters expressed in CHO cells at 10 uM relative to wild type CHO cells. The format is ADME, cell-based. The note with it: CHO cells expressing rat OATP1A4, read-out: FC. The essentials: (§1)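 Individual hepatic OATP transporters were over-expressed in CHO or HEK293 cells: rat rOatp1a1, rOatp1a4 and rOatp1b2, and human hOATP1B1, hOATP1B3 and hOATP2B1. Substrate uptake is expressed as fold difference relative to the wild-type parental line. Rosuvastatin/pravastatin served as positive control and midazolam as negative control in each assay.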

For another series, the target named is T2, OATP1A1 (Rattus norvegicus, UniProt P46720).
T2 sequence (P46720 whole entry): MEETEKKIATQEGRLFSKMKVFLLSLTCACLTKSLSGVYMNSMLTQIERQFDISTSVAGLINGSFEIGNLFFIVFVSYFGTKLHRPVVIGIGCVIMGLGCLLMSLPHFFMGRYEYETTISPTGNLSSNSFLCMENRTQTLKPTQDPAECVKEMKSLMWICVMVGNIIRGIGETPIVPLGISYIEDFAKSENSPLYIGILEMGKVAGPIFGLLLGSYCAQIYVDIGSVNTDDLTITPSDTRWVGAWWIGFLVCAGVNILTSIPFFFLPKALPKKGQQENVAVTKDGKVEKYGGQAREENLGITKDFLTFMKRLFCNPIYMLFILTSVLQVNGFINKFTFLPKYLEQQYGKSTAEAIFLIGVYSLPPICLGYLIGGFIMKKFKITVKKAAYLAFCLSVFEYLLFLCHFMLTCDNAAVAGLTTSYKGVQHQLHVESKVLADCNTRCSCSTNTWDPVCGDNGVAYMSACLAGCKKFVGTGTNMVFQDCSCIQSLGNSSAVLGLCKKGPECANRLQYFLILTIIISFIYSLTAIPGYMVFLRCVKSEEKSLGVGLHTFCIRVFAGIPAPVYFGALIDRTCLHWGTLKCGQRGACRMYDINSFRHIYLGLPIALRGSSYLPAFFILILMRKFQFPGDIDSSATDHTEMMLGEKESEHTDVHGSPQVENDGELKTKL
Description: Drug uptake by rat hepatic OATP1A1 transporters expressed in CHO cells at 10 uM relative to wild type CHO cells. The format is ADME, cell-based. The note with it: CHO cells expressing rat OATP1A1, read-out: FC. The procedure, abridged:
as §1

The next series has as its target T3, OATP1B2 (Rattus norvegicus, UniProt Q9QZX8).
T3 sequence (Q9QZX8 whole entry): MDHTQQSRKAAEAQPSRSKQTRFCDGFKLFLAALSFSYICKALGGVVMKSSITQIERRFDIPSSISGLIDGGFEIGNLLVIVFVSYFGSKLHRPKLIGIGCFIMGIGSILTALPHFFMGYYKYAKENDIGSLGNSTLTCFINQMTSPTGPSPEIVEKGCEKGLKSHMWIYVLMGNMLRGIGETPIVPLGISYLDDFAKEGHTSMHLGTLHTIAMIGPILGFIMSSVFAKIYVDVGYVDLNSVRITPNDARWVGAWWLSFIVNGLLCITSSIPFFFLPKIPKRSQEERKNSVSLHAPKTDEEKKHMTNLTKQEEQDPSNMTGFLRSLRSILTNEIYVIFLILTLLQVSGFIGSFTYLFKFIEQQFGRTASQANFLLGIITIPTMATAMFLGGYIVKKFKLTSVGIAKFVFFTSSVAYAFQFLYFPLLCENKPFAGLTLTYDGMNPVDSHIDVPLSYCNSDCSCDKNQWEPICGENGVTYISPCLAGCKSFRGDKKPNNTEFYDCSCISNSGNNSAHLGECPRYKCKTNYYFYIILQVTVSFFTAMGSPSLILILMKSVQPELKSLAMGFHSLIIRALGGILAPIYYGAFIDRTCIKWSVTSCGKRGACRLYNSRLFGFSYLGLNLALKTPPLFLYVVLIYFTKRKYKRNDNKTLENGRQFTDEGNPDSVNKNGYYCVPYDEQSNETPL
In words: Drug uptake by rat hepatic OATP1B2 transporters expressed in CHO cells at 1 uM relative to wild type CHO cells. The format is ADME, cell-based. The note with it: CHO cells expressing rat OATP1B2, read-out: FC. The essentials:
as §1

Another series has as its system Hepatocyte. Description: Drug uptake in sandwich-cultured human hepatocytes assessed per mg of protein at 1 uM. The format is ADME, cell-based. The essentials: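 Rat or human hepatocytes were cultured in sandwich configuration with a Matrigel overlay and compound uptake was measured. Active uptake was assessed by inhibition with the pan-OATP inhibitor rifamycin SV. Rosuvastatin/pravastatin served as positive control and midazolam as negative control.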

Series [1] in a line: Lipophilicity, log D of the compound at pH 7.4 by shake flask method. The format is physicochemical. The note with it: buffer. The essentials: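 Log D at pH 7.4 by shake flask.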
The next series concerns Syrian golden hamster. In words: Inhibition of cholesterol synthesis in golden syrian hamster assessed as reduction of [14C]-cholesterol level at 10 mg/kg, po followed by 2 hrs after treated with 80 uCi, ip of [14C]-sodium acetate measured after 4 hrs by liquid scintillation counting relative to control. The note with it: Mesocricetus auratus. The format is functional. The procedure, abridged:
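Hamsters dosed po at 10 mg/kg at t = 0 h. Intraperitoneal 14C sodium acetate at t = 2 h, blood drawn at t = 4 h for 14C cholesterol. Percent inhibition vs untreated controls, n = 8/group.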

In the case of `CC[C@H](C)C(=O)O[C@H]1C[C@H](O)C=C2C=C[C@H](C)[C@H](CC[C@@H](O)C[C@@H](O)CC(=O)O)[C@H]21` [PRAVASTATIN], the uptake ratio at 10 µM at OATP1A4 turned out to be 1.8; at OATP1A1, 3.9. Further, the uptake ratio at 1 µM on OATP1B2 is 3.6.

In the case of `O=C([O-])C[C@H](O)C[C@H](O)CCn1c(-c2ccc(F)cc2)nc(C(=O)NCc2cccc(F)c2)c1C1CC1.[Na+]`, the uptake ratio at 10 µM at OATP1A4 turned out to be 7.3; at OATP1A1, 4.4. Besides, the Drug uptake in the series with Hepatocyte is 1.5 pmol/min/mg. Moreover, the uptake ratio at 1 µM on OATP1B2 was 1.8. Further, the logD in series [1] turned out to be 0.51. Moreover, the inhibition in vivo at 10 mg/kg in the series on Syrian golden hamster was -68%.

For `Cc1ccc(CNC(=O)c2nn(-c3ccc(F)cc3)c(CC[C@@H](O)C[C@@H](O)CC(=O)O)c2C(C)C)cc1`, the uptake ratio at 10 µM on OATP1A4 was found to be 3; at OATP1A1, 4.2. This compound also yielded a Drug uptake with Hepatocyte of 7.8 pmol/min/mg. Besides, the uptake ratio at 1 µM on OATP1B2 was found to be 2.9. The same compound registered a logD in series [1] of 0.24. Moreover, the inhibition in vivo at 10 mg/kg in the series on Syrian golden hamster was -74%.

Consider `CC(C)c1nc(N(C)S(C)(=O)=O)nc(-c2ccc(F)cc2)c1/C=C/[C@@H](O)C[C@@H](O)CC(=O)O` [ROSUVASTATIN], for which the uptake ratio at 10 µM is 17.3 at OATP1A4 and 5.3 at OATP1A1. The Drug uptake with Hepatocyte was 8 pmol/min/mg. In series [1], the logD turned out to be 1.01. The inhibition in vivo at 10 mg/kg in the series on Syrian golden hamster was -76%.

For the compound `Cc1ncc2n1-c1ccc(Cl)cc1C(c1ccccc1F)=NC2` [MIDAZOLAM], the figures for the uptake ratio at 10 µM at OATP1A4 and on OATP1A1 were 0.82 and 1.7, respectively. Besides, the uptake ratio at 1 µM on OATP1B2 came to 1.1.
